Most compounds without a hit are left out; they make up all but 2.6% or so of the library.
MLL AF4-AF9 inh – inhibitors of human MLL-AF4/AF9 interaction; P42568; AlphaScreen, biotin-AF4 peptide binding to FLAG-AF9; inhibition, % at 10 µM; 350,000 compounds, 0.47% hits;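 active = every replicate reaching a set inhibition limit, whatever the replicate mean, cut at about 25% in these data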
RAD52 anneal inh – inhibitors of human RAD52 DNA annealing. P43351. recombinant RAD52 DNA annealing, FRET fluorescence. inhibition, % at 18.7 µM. 360,000 compounds, 0.46% hits. AID 651710;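 active = every replicate showing at least 50% inhibition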
Target sequence (P43351 whole entry, looked up): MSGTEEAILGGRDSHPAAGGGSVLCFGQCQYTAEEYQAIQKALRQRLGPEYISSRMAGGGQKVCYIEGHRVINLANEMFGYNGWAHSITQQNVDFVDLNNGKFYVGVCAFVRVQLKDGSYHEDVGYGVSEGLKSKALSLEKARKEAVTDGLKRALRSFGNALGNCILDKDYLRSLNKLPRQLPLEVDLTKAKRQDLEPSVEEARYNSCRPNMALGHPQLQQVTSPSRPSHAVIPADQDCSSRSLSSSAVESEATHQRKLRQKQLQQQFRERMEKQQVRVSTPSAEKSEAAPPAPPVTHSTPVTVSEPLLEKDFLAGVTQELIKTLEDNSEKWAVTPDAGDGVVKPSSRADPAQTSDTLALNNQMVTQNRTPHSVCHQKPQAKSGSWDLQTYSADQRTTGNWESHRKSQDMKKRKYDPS
E-selectin induc – E-selectin induction on HUVECs; HUVEC E-selectin immunofluorescence imaging; normalized: neutral wells 0, TNF-alpha wells 100; activation, % at 7.58 µM; 260,000 compounds, 0.37% hits; AID 686992;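 active = mean E-selectin-positive cell signal at least 10% of the positive control, reached in at least 60% of replicates, without over 20% cell loss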
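material = human umbilical vein endothelial cells (HUVEC), E-selectin induction | quantity = 3,000 cells/well | medium = EGM-2 growth medium on 0.1% gelatin-coated wells | technique = immunofluorescence imaging | read-out basis = % PE-positive cells | control set = TNF-alpha positive control, DMSO neutral control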
Ecoli rRNA inh – inhibits bacterial ribosomal RNA function over humanized ribosomes; 350,000 compounds, 1.6% hits; AID 720706; E. coli WT GFP vs humanized-ribosome RFP mutants, fluorescence, 24 h; hits give low values; DMSO median 0, no signal -100; GFP signal change (wild-type ribosome), % (test concentration not listed);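 active = significant combined selectivity score with lowered wild-type GFP, culture density cut under 30%, mutant RFP and density less affected; inactive = any of these conditions unmet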
GSIS activator – GLuc luminescence reporter in INS-1E cells, primary screen for activators of glucose-dependent secretion of insulin. INS-1E GLuc reporter insulin secretion, 2-3 h. activation, % at 16.6 µM. 370,000 compounds, 0.61% hits;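 active = lowest replicate activation of at least 40%, so every replicate reaches that level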
RAD54 inh – blocks human RAD54 Holliday junction branch migration. 360,000 compounds, 0.14% hits. AID 602329. FAM/BHQ fluorescence. Q92698. inhibition, % at 10.4 µM;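 active = mean normalized replicate activity at least 40 and at least half of replicates scoring 40 or more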;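 note: inhibitors cause a drop in the FAM fluorescence signal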
Of the large screens only hits and unclear results are named; the others gave an inactive call.

CCCC/C(O)=C1\C(=O)CCCC1=NCCc1c(C)[nH]c2ccccc12	Ecoli rRNA inh -22.9 (no result: E-selectin induc, RAD54 inh)
C=C1C(=O)[C@]23C[C@H]1CCC2[C@@]1(C)C(C[C@@H]3O)[C@](C)(C(=O)OC)CC[C@@H]1OC(C)=O (some centres undefined)	GSIS activator 134.0
Nc1nn2c(-c3ccccc3)cc(=O)[nH]c2c1N=Nc1ccc(Br)cc1	Ecoli rRNA inh -29 (no result: RAD54 inh)
C[C@H](CO)N1C[C@H](C)[C@H](CN(C)C(=O)CCN(C)C)OCc2ccccc2-c2ccccc2C1=O	none
C[C@@H]1CN([C@@H](C)CO)C(=O)c2cccc(N(C)C)c2O[C@H]1CN(C)Cc1ccncc1	none
COc1ccccc1NC(=O)N[C@@H]1CC[C@H](CC(=O)NCc2ccc(Cl)c(Cl)c2)O[C@H]1CO	none
O=C1Cc2cc(S(=O)(=O)N3CCNCC3)ccc2N1	RAD52 anneal inh 77 (no result: RAD54 inh)
Cc1ccccc1NC(=O)c1cc[n+]([O-])cc1	E-selectin induc 41.3 (no result: RAD54 inh)
Cn1cnc([N+](=O)[O-])c1S(=O)(=O)c1cccc(Cl)c1	GSIS activator 104.1 (no result: RAD54 inh)
O=C1C(Cl)=C(Nc2ccccc2)C(=O)c2ccccc21	none
CCCc1cn(CC[C@H]2CC[C@H](NC(=O)CCN3CCCCC3)[C@H](CO)O2)nn1	none
O=C(COC(=O)c1n[nH]c2ccccc12)c1cccc(Br)c1	Ecoli rRNA inh -38
N#Cc1c(-c2ccncc2)cc(-c2ccc(F)cc2)nc1N	GSIS activator 49
COCCCNC(=O)c1ccc2c(=O)n(Cc3ccc4c(c3)OCO4)c(=S)[nH]c2c1	none (no result: MLL AF4-AF9 inh, RAD52 anneal inh, E-selectin induc, Ecoli rRNA inh, GSIS activator)
COC(=O)c1cc2c(c3c4cc(F)ccc4n(S(=O)(=O)c4cccc(C)c4)c13)C(=O)N(Cc1ccccc1OC)C2	none (no result: GSIS activator, RAD54 inh)
O=C(CSc1ncc(-c2ccccc2)[nH]1)Nc1cccc(O)c1	none (no result: E-selectin induc)
CS(=O)(=O)N(CC(=O)N1CCCCCC1)c1cccc(Br)c1	none (no result: MLL AF4-AF9 inh, RAD52 anneal inh, E-selectin induc, Ecoli rRNA inh, GSIS activator)
Cc1cccc(NC(=O)c2cc[n+]([O-])cc2)c1C	none
COc1ccc(C(C)NCCC(c2ccc(OC(C)C)cc2)c2ccccc2OC)cc1 (centres undefined)	GSIS activator 134 (no result: RAD54 inh)
COc1ccc(NC(=O)CNC(=O)C2CCCCC2)cc1OC	none
COCC(=O)N1CC2(CCN(C(=O)c3ccccn3)CC2)c2c(n(C)c3cc(OC)ccc23)[C@@H]1CO	none (no result: RAD54 inh)
CCOC(=O)c1cc2c(=Cc3ccc(N(C)C)cc3)c3ccccc3n2[n+]1C	MLL AF4-AF9 inh 51.9, RAD52 anneal inh 56.4, E-selectin induc 138.7 (no result: RAD54 inh)
C[C@H]1CN=C(N(C)C)N1CC1CCCCC1	none
C=CCOC(=O)c1cn(CC)c2nc(C)ccc2c1=O	Ecoli rRNA inh -25
COc1cc(/C=C/C(=O)OCC(=O)N2CCC(Cc3ccccc3)CC2)ccc1O	Ecoli rRNA inh -31.6
N/C(=N\OC(=O)COc1ccccc1)c1ccccn1	none (no result: E-selectin induc, RAD54 inh)
C[C@H]1CCCCO[C@@H](CN(C)Cc2ccc(C(F)(F)F)cc2)[C@@H](C)CN([C@@H](C)CO)C(=O)c2cc(N(C)C)ccc2O1	MLL AF4-AF9 inh 37
C[C@@H]1CCCCO[C@@H](CN(C)S(C)(=O)=O)[C@@H](C)CN([C@H](C)CO)C(=O)c2cc(NC(=O)Nc3cccc4ccccc34)ccc2O1	none
COc1ccc(CNC(=S)Nc2ccccc2)cc1Cl	none (no result: E-selectin induc)
CCC(C)(CC(=O)Nc1nccs1)c1ccccc1 (centres undefined)	GSIS activator 41
COc1ccc(S(=O)(=O)N(C)C[C@H]2Oc3ccc(NC(=O)C4CC4)cc3C(=O)N([C@@H](C)CO)C[C@H]2C)cc1	none
O=C(Nc1nccs1)c1cc(N2CCOCC2)nc2ccccc12	GSIS activator 46.0 (no result: MLL AF4-AF9 inh, RAD52 anneal inh, E-selectin induc, Ecoli rRNA inh)
Cc1cc2c(=Cc3ccc(N(C)C)cc3)c3ccccc3n2[n+]1C	MLL AF4-AF9 inh 29.9, E-selectin induc 49.0 (no result: RAD54 inh)
Cc1cc2c(SCc3ccccc3Cl)nc(N)nc2nc1C	E-selectin induc 87.8
COc1ccc(S(=O)(=O)N(C)C[C@H]2Oc3ccc(NS(=O)(=O)c4c(C)noc4C)cc3C(=O)N([C@@H](C)CO)C[C@H]2C)cc1	E-selectin induc 404
CCc1cc2ccc(OC)cc2nc1SCC(=O)Nc1cc(C)on1	GSIS activator 48.4 (no result: MLL AF4-AF9 inh, RAD52 anneal inh, E-selectin induc, Ecoli rRNA inh)
COC(=O)c1cc2c(c3c4cc(F)ccc4n(C(=O)c4ccccc4)c13)C(=O)N(Cc1ccco1)C2	none (no result: GSIS activator, RAD54 inh)
CCOCCCNC(=S)NCCCNc1nc2c(C)cc(C)cc2cc1C#N	none (no result: E-selectin induc, RAD54 inh)
Cc1ccc(C)c(-n2nnnc2SCC(=O)c2ccc3c(c2)NC(=O)CO3)c1	none (no result: MLL AF4-AF9 inh, RAD52 anneal inh, E-selectin induc, Ecoli rRNA inh, GSIS activator)
C[C@@H]1CCCCO[C@H](CN(C)CC2CCCCC2)[C@@H](C)CN([C@H](C)CO)C(=O)c2cc(NC(=O)CCCCCC(=O)Nc3ccccc3N)ccc2O1	none (no result: MLL AF4-AF9 inh, RAD52 anneal inh, RAD54 inh)
Cc1cc(C)cc(C(=O)NC(=S)Nc2ccc(-c3cc4ccccc4oc3=O)cc2)c1	GSIS activator 42 (no result: MLL AF4-AF9 inh, RAD52 anneal inh, E-selectin induc, Ecoli rRNA inh)
CCOC(=O)c1ccc(NC(=O)Cn2nnc(-c3ccccc3C)n2)cc1	none (no result: MLL AF4-AF9 inh, RAD52 anneal inh, E-selectin induc, Ecoli rRNA inh, GSIS activator)
O=C(N1CCOCC1)N1CCN(c2ccccn2)CC1	GSIS activator 46.0 (no result: MLL AF4-AF9 inh, RAD52 anneal inh, E-selectin induc, Ecoli rRNA inh)
Cc1ccc(C(=O)Nc2ncc([N+](=O)[O-])s2)cc1	Ecoli rRNA inh -52 (no result: GSIS activator)
CN(c1ncnc(N)c1[N+](=O)[O-])C1CCS(=O)(=O)C1 (centres undefined)	none (no result: E-selectin induc)
Cc1cc(N2CCN(Cc3nc(-c4ccc(Cl)cc4)oc3C)CC2)cc(C)n1	none
COc1cc2nc(N3CCN(C(=O)C4COc5ccccc5O4)CC3)nc(N)c2cc1OC (centres undefined)	E-selectin induc 60.6 (no result: Ecoli rRNA inh, GSIS activator)
COc1ccc(CC(=O)NCc2ccccc2)cc1OC	none (no result: E-selectin induc)
C[C@@H]1CN([C@@H](C)CO)C(=O)c2cc(NC(=O)c3ccncc3)ccc2O[C@@H](C)CCCCO[C@H]1CN(C)C(=O)NC1CCCCC1	none
CCOC(=O)c1c(NC(=O)Cn2nc(C(F)(F)F)cc2C)sc(C)c1C	GSIS activator 61 (no result: MLL AF4-AF9 inh, RAD52 anneal inh, Ecoli rRNA inh)
CCN(C(=O)C(C)OC(=O)C1C(C(=O)OC)=C(C)NC(C)=C1C(=O)OC)c1ccccc1 (centres undefined)	none
COc1ccccc1N1CCN(C(=O)c2[nH]c(C(F)(F)F)nc2-c2ccccc2)CC1	none
C[C@@H]1CN([C@@H](C)CO)C(=O)Cc2cc(NC(=O)C3CC3)ccc2O[C@@H]1CN(C)Cc1ccc2c(c1)OCO2	E-selectin induc 49

Assay outcomes as filed in PubChem BioAssay.
